Data published in ChEMBL document CHEMBL1124072, “1,2,4-Trioxanes as potential antimalarial agents” (J Med Chem, 1988).
Converted amounts (≈) assume the structure as drawn.

System: Plasmodium falciparum
Experiment: In vitro EC50 against chloroquine susceptible Plasmodium falciparum by [3H]hypoxanthine incorporation
Format: functional, organism-based
How it was run: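 Chloroquine-susceptible P. falciparum cultured in vitro and tested by the Desjardins method. Inhibition of parasite [3H]hypoxanthine uptake is the read-out. The value is the concentration (ng/mL) giving 50% inhibition of uptake.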

| Compound | IC50 [µg/mL] |
| --- | --- |
| CC(C[C@@]12C=C[C@]3(OO1)C(C)(C)CCC[C@@]3(C)O2)OC(=O)c1ccccc1 (stereo partly specified) | 0.733 (≈ 1.97 µM) |
| COC(=O)C[C@@]12C=C[C@]3(OO1)C(C)(C)CCC[C@@]3(C)O2 | 0.096 (≈ 0.34 µM) |
| COC(=O)C[C@@]12CC[C@]3(OO1)C(C)(C)CCC[C@@]3(C)O2 | 0.083 (≈ 0.292 µM) |
| CC(C[C@@]12CC[C@]3(OO1)C(C)(C)CCC[C@@]3(C)O2)OC(=O)c1ccccc1 (stereo partly specified) | 0.0239 (≈ 0.0638 µM) |
| CC1(C)CCC[C@@]2(C)O[C@]3(C)CC[C@]12OO3 | 1.35 (≈ 5.97 µM) |
| C[C@H](C[C@@]12C=C[C@]3(OO1)C(C)(C)CCC[C@@]3(C)O2)OC(=O)c1ccccc1 | 0.789 (≈ 2.12 µM) |
| C[C@@H](O)C[C@@]12CC[C@]3(OO1)C(C)(C)CCC[C@@]3(C)O2 | 0.389 (≈ 1.44 µM) |
| CC1(C)CCC[C@@]2(C)O[C@]3(C)C=C[C@]12OO3 | > 1.2 |
| C[C@@H](O)C[C@@]12C=C[C@]3(OO1)C(C)(C)CCC[C@@]3(C)O2 | 4.93 (≈ 18.4 µM) |
| C[C@H](C[C@@]12CC[C@]3(OO1)C(C)(C)CCC[C@@]3(C)O2)OC(=O)c1ccccc1 | 1.12 (≈ 2.99 µM) |
| C[C@@H]1CC[C@H]2[C@@H](C)C(=O)O[C@@H]3O[C@@]4(C)CC[C@@H]1[C@]32OO4 [ARTEMISININ] | 0.00113 (≈ 0.004 µM) |
